The source of these data is ChEMBL document CHEMBL5653631, “A Potent and Selective ULK1 Inhibitor Suppresses Autophagy and Sensitizes Cancer Cells to Nutrient Stress” (iScience, 2018).

Structures are written as SMILES.

In assay [1] the target is T1, Mitogen-activated protein kinase kinase kinase 5 (Homo sapiens) (UniProt Q99683).
T1 sequence (whole entry): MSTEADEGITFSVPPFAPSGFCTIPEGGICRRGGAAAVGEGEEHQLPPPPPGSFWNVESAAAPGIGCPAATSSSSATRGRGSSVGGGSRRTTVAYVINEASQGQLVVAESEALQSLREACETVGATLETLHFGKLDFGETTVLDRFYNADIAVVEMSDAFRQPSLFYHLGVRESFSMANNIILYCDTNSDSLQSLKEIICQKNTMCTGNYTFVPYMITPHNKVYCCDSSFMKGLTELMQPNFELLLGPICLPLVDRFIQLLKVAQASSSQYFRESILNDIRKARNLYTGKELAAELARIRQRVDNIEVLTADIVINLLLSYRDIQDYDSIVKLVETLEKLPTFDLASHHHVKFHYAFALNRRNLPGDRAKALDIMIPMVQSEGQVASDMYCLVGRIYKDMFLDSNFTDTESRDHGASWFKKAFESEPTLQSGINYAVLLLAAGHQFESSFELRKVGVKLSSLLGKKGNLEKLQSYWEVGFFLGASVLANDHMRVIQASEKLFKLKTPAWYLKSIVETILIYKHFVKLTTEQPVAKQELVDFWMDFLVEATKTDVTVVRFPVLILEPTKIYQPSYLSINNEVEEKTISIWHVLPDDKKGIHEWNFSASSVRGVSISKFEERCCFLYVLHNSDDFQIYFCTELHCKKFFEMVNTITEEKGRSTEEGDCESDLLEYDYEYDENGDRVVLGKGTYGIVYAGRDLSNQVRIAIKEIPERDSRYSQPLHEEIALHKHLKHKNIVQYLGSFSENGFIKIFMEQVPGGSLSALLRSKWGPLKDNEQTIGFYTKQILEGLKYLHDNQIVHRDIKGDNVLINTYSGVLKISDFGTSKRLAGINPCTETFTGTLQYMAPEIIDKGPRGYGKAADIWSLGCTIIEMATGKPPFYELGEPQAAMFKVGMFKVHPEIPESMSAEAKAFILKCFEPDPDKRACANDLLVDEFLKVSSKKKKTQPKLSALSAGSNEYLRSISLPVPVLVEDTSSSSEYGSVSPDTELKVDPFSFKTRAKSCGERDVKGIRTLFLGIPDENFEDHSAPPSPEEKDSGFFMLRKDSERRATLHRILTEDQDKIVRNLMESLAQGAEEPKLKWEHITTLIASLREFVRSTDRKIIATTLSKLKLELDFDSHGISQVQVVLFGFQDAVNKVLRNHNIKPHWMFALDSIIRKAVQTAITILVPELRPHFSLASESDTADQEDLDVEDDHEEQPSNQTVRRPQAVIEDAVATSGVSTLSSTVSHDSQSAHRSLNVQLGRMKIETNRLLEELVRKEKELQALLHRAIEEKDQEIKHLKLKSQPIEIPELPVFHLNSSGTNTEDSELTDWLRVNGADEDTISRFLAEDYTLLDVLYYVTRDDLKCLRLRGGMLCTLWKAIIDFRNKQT
Description: Inhibition of human recombinant MAP3K5 at 40 nM in presence of ATP by radiometric assay relative to control.

In assay [2] the target is T2, Serine/threonine-protein kinase ULK3 (Homo sapiens) (UniProt Q6PHR2).
T2 sequence (whole entry): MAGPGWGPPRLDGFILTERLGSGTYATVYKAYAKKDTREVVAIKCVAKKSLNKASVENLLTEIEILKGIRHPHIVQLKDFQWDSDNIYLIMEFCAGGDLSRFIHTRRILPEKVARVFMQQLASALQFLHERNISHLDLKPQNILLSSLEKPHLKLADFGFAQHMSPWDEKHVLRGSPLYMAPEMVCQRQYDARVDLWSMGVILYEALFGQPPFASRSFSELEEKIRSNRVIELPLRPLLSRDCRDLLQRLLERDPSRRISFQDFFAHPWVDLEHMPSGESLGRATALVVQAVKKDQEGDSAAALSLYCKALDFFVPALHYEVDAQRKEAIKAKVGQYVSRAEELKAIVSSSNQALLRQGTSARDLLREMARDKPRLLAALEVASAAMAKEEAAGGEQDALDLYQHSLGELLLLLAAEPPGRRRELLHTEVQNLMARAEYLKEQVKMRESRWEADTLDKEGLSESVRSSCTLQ
Description: Inhibition of human recombinant ULK3 at 40 nM related to control ULK1.

Assay [3] concerns the target Fibroblast growth factor receptor 1 (Homo sapiens) (UniProt P11362). Description: Inhibition of human recombinant FGFR1 at 40 nM in presence of ATP by radiometric assay relative to control.
Assay [4] has as its target Serine/threonine-protein kinase B-raf (Homo sapiens) (UniProt P15056). The experiment in a line: Inhibition of human recombinant BRAF at 500 nM related to control ULK1.
Assay [5] addresses Activin receptor type-1-like (Homo sapiens) (UniProt P37023). Description: Inhibition of human recombinant ALK1 at 500 nM in presence of ATP by radiometric assay relative to control. In a few lines: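 Panel of 327 recombinant human kinases, each assayed in vitro by radiometric activity assay in duplicate at a single inhibitor concentration per compound, chosen with reference to its ULK1 inhibition. Activity remaining was expressed as percent of vehicle control, and percent inhibition was calculated as 100 minus percent activity remaining.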

In assay [6] the target is Tyrosine-protein kinase Lck (Homo sapiens) (UniProt P06239). Description: Inhibition of human recombinant LCK at 500 nM in presence of ATP by radiometric assay relative to control.
Sequence of Tyrosine-protein kinase Lck (Homo sapiens) (P06239 2-509 limits assumed): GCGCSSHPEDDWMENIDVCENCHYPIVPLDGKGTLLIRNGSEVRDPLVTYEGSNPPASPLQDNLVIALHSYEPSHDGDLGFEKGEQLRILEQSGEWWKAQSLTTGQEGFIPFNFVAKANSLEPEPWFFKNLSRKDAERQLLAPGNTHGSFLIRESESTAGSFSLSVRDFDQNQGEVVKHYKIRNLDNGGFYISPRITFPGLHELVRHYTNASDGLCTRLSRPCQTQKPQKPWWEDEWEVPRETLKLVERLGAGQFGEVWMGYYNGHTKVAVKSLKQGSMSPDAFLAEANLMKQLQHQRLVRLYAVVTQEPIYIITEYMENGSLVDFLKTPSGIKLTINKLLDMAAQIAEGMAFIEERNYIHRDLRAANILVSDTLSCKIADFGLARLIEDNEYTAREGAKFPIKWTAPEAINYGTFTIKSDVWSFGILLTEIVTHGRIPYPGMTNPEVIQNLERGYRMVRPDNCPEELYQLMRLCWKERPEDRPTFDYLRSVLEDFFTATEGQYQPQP
Assay [7] addresses Casein kinase I isoform gamma-3 (Homo sapiens) (UniProt Q9Y6M4). The experiment in a line: Inhibition of human recombinant CK1g3 at 500 nM in presence of ATP by radiometric assay relative to control.
In assay [8] the target is T3, MAPK/MAK/MRK overlapping kinase (Homo sapiens) (UniProt Q9UQ07).
T3 sequence (whole entry): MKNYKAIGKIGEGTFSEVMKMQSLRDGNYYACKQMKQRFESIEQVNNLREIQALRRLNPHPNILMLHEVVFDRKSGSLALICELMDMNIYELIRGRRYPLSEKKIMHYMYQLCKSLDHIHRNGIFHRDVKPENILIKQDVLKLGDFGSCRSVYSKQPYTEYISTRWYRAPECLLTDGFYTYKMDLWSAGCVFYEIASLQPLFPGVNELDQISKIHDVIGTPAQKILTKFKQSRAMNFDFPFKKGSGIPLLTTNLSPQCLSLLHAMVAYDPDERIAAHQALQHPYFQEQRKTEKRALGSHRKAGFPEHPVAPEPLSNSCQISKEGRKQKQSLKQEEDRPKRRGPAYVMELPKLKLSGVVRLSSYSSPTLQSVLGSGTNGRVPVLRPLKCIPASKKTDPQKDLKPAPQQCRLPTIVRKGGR
Description: Inhibition of human recombinant MOK at 500 nM related to control ULK1.

Sequence of Serine/threonine-protein kinase B-raf (Homo sapiens) (P15056 whole entry): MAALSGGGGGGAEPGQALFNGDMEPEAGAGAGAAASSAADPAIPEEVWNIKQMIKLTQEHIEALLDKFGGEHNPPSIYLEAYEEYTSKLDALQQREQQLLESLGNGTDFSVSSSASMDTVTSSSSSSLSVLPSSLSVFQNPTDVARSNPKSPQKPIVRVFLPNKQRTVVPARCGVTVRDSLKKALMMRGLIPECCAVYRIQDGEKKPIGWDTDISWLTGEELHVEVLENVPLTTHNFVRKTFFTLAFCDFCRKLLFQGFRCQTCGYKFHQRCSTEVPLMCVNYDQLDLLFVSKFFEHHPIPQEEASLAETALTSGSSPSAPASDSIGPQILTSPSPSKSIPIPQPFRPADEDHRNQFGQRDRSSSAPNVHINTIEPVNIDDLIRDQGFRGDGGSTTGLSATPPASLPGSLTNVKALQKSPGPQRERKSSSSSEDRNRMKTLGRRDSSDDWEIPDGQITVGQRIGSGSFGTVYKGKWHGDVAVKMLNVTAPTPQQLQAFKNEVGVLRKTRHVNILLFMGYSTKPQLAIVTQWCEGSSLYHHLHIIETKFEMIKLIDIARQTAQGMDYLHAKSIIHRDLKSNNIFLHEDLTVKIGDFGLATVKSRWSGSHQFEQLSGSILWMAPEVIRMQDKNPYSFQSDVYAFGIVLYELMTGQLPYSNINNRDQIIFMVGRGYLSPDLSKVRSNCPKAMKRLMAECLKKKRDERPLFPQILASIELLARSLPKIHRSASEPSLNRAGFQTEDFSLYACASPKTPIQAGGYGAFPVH
Sequence of Activin receptor type-1-like (Homo sapiens) (P37023 whole entry): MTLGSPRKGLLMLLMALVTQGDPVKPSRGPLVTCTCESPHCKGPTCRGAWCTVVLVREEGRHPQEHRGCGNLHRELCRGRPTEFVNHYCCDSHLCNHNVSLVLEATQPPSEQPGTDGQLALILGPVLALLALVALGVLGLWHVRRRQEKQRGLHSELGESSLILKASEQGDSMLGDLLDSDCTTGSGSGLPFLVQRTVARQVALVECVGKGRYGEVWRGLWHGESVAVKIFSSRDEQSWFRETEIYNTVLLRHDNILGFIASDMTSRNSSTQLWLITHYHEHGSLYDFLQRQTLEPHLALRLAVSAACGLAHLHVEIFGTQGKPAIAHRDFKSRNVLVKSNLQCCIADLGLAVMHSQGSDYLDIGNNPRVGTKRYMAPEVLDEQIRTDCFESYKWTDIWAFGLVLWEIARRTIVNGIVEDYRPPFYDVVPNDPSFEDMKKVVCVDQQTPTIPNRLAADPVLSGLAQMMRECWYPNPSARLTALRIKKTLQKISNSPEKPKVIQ
Sequence of Casein kinase I isoform gamma-3 (Homo sapiens) (Q9Y6M4 whole entry, looked up, canonical isoform): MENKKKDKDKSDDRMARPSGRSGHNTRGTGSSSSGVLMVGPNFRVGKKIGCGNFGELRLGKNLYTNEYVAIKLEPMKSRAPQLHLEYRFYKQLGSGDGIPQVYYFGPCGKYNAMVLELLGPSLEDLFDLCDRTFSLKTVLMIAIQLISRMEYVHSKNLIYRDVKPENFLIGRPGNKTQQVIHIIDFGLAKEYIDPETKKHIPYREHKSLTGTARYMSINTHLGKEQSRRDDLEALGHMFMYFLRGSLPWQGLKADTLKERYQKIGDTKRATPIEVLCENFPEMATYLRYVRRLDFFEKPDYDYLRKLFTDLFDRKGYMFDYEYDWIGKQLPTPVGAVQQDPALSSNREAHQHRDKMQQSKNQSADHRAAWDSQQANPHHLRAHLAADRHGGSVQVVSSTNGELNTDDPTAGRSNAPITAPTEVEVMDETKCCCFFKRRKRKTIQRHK
Sequence of Fibroblast growth factor receptor 1 (Homo sapiens) (P11362 22-822 limits assumed): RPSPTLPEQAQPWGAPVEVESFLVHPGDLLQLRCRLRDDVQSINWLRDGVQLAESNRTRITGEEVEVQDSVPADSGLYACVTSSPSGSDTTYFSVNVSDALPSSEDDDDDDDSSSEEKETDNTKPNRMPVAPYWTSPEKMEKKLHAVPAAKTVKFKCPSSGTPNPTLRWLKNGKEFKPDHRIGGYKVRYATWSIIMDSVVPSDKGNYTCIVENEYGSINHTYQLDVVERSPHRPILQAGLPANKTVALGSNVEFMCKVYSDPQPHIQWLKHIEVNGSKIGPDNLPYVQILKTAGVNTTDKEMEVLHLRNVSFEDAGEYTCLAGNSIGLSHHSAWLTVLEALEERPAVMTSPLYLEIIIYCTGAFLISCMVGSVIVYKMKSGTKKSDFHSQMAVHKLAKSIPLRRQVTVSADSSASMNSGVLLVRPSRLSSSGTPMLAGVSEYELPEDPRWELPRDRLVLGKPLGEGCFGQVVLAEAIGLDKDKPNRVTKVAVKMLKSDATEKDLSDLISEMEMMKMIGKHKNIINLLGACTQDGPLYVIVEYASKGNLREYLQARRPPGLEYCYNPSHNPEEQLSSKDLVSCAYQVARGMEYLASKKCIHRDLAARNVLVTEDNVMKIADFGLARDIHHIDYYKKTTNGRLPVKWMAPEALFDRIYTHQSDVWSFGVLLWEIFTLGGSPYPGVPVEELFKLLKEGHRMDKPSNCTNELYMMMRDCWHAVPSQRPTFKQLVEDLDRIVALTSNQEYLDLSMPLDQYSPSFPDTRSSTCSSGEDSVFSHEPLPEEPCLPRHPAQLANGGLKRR

On to `O=C(N[C@@H](C1CC1)C(F)(F)F)c1cc(-c2cnn3cc(-c4ccc(F)cc4)cnc23)cs1`, for which the inhibition in assay [1] and in assay [3] was 0% each time. Also, the fold change (FC) in assay [2] was found to be 0.07.
As for `CNC(=O)c1ccccc1Oc1nc(Nc2cc(OC)c(OC)c(OC)c2)ncc1Br`, the fold change (FC) in assay [4] amounted to 0.11; in assay [8] it was 0.03. For the same compound, the values for the inhibition in assay [5], in assay [6] and in assay [7] were 0%, 13% and 0%, respectively.

The inhibition is the share of the control response that was lost under treatment.
